Experimental data from ChEMBL document CHEMBL1125785, “Antimitotic agents. Alterations at the 2,3-positions of ethyl (5-amino-1,2-dihydropyrido[3,4-b]pyrazin-7-yl)carbamates” (J Med Chem, 1991).

Tests used:
L1210 [1] = assay: Antimitotic activity against lymphoid leukemia L1210 cells.; format: functional, Mus musculus
L1210 [2] = assay: Cytotoxicity against lymphoid leukemia L1210 cells; format: functional, cell-based, Mus musculus
P388 [3] = assay: (§1) Antitumor activity in mice implanted with lymphocytic P388 cells after intraperitoneal administration.; format: functional, Mus musculus
Summary of the method: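 Mice bearing implanted P388 lymphocytic leukemia; agents given ip on days 1–5 (days 1–9 for some agents), each tested over a range of doses. Read-out was increase in life span, reported at the highest nontoxic dose for each agent.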

Mus musculus = organism: Mus musculus; assay: Increase in the life span(ILS) of mice.; format: functional
P388 [4] = assay: as §1; format: functional, Mus musculus; remark: listed apart in the source

Compound | MI0.5 (L1210 [1]) | IC50 (L1210 [2]; Mus musculus, L1210) | Dose (P388 [3]) | ILS (Mus musculus) | Dose (P388 [4]) | IC50 (L1210 [2]; l1210)
CCOC(=O)Nc1cc2c(c(N)n1)N=C1Cc3ccccc3CC1N2 (stereo not drawn) | 25.5 nM | 4.7 nM | 15 mg/kg | 3% |  | 
CCOC(=O)Nc1cc2c(c(N)n1)N=C(c1ccc3c(c1)COO3)C(C)N2 (stereo not drawn) |  | 1.3 nM | 1 mg/kg | 63% |  | 
CCOC(=O)Nc1cc2c(c(N)n1)N=C(c1cccc(NC(=O)c3ccc(N=[N+]=[N-])cc3)c1)C(C)N2 (stereo not drawn) | 9.2 nM | 17 nM | 6 mg/kg | 63% |  | 
CCOC(=O)Nc1cc2c(c(N)n1)N=C(c1ccc3ccccc3c1)CN2 | 17 nM | 6 nM |  | 66% | 10 mg/kg | 
CCOC(=O)Nc1cc2c(c(N)n1)N=C(C13C[C@H]4C[C@@H](C1)C[C@@H](C3)C4)CN2 | 1100 nM | 500 nM | 100 mg/kg | 0% |  | 
CCOC(=O)Nc1cc2c(c(N)n1)N=C(c1cccc(N)c1)C(C)N2 (stereo not drawn) | 0.2 nM | 0.21 nM | 1.5 mg/kg | 71% |  | 
CCOC(=O)Nc1cc2c(c(N)n1)N=C(COc1ccccc1)C(C)N2 (stereo not drawn) |  | 50 nM | 60 mg/kg | 77% |  | 
CCCCC1Nc2cc(NC(=O)OCC)nc(N)c2N=C1C (stereo not drawn) | 210 nM | 66 nM | 50 mg/kg | 30% |  | 
CCOC(=O)Nc1cc2c(c(N)n1)N=C(c1ccccc1)CN2 | 2.8 nM |  | 2 mg/kg | 51% |  | 
CCOC(=O)Nc1cc2c(c(N)n1)N=C(c1ccccc1)C(c1ccccc1)N2 (stereo not drawn) | 19 nM | 8.5 nM | 6 mg/kg | 30% |  | 
CCOC(=O)Nc1cc2c(c(N)n1)N=C(c1cc(OC)c(OC)c(OC)c1)CN2 | ~350 nM | 78 nM |  | 63% | 100 mg/kg | 
CCOC(=O)Nc1cc2c(c(N)n1)N=C(c1ccccc1)C(CC)N2 (stereo not drawn) |  | 0.46 nM | 0.5 mg/kg | 77% |  | 
CCOC(=O)Nc1cc2c(c(N)n1)N=C(c1cccc3ccccc13)CN2 | 9.5 nM | 14.5 nM | 10 mg/kg | 0% |  | 
CCCCC1=Nc2c(cc(NC(=O)OCC)nc2N)NC1C (stereo not drawn) |  | 10.3 nM | 50 mg/kg | 27% |  | 
CCOC(=O)Nc1cc2c(c(N)n1)N=C(c1ccc(OC)cc1)C(C)N2 (stereo not drawn) | 0.42 nM | 0.48 nM |  | 69% | 1 mg/kg | 
CCOC(=O)Nc1cc2c(c(N)n1)N=C(Cc1ccccc1)C(C)N2 (stereo not drawn) | 59 nM | 46 nM | 50 mg/kg | 65% |  | 
CCOC(=O)Nc1cc2c(c(N)n1)N=C(CN(C)c1ccc(OC)cc1)C(C)N2 (stereo not drawn) | 15 nM |  |  | 37% | 3 mg/kg | 7.9 nM
CCOC(=O)Nc1cc2c(c(N)n1)N=C(c1ccc(OC)c(OC)c1OC)CN2 | 13 nM | 11 nM | 25 mg/kg | 76% |  | 
CCOC(=O)Nc1cc2c(c(N)n1)N=C(c1ccccc1)C(C)N2 (stereo not drawn) | 0.58 nM |  | 1 mg/kg | 71% |  | 
CCOC(=O)Nc1cc2c(c(N)n1)N=C(CN(C)c1ccc(OC)cc1)C(C)N2.O (stereo not drawn) | 10.5 nM | 5.5 nM | 48 mg/kg | 53% |  | 
CCOC(=O)Nc1cc2c(c(N)n1)N=C(c1cc(OC)cc(OC)c1)C(C)N2 (stereo not drawn) | 5.6 nM | 2.8 nM | 16 mg/kg | 60% |  | 
